STEP block – STEP phosphatase inhibitors, primary screen, biochemical, fluorescence intensity, uHTS. recombinant STEP, OMFP fluorogenic substrate. inhibition, % at 20 µM. hit rate 0.25% among 360,000. AID 588621, 2011;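 active = inhibition at 20 µM, scaled per plate between control wells, above about 37%, limit read from the data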;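 also: 0% = DMSO with enzyme and substrate and 100% = substrate only without enzyme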
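Assay system: isolated STEP enzyme / Timing: 20 min at room temperature, dark / Doses: 20 µM, 1% DMSO / Technique: fluorescence intensity, excitation 480 nm, emission 540 nm / Reagent: fluorogenic phosphatase substrate OMFP at 25 µM final / Measure: percent inhibition scaled to no-enzyme and uninhibited-enzyme controls, plate-pattern corrected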
LMPTP block – LMPTP phosphatase inhibitors, primary screen, biochemical, fluorescence intensity, uHTS. Low molecular weight phosphotyrosine protein phosphatase (Homo sapiens), P24666. recombinant LMPTP-A, OMFP fluorogenic substrate. inhibition, % at 20 µM. hit rate 0.22% among 360,000. AID 651560, 2012;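 active = compounds that cut the enzyme signal by at least half of the control window in the single-dose screen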;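 also: plate controls were DMSO wells with enzyme plus substrate for no effect and substrate without enzyme for full effect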
Target sequence (P24666 whole entry, looked up): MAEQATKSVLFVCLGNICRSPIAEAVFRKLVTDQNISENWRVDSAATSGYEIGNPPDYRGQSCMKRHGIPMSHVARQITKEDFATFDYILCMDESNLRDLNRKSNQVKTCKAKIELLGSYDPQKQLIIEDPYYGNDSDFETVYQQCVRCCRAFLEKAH
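Assay system: LMPTP-A enzyme. Input: 0.625 nM LMPTP-A final. Probe or stimulus: 400 µM OMFP. Compound dosing: single 20 µM dose. Schedule: 50 min dark incubation at room temperature. Detection: fluorescence intensity of OMFP turnover product. Read-out: percent inhibition versus substrate-only and uninhibited controls. Benchmarks: no-enzyme low control, uninhibited high control.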
DNMT1 block – human DNMT1 methyltransferase inhibitors, primary screen, biochemical, molecular beacon, fluorescence, HinP1I cleavage, uHTS | inhibition (reported as % activation of signal), % at 10 µM | hit rate 0.83% among 360,000; in the data active = inhibition above about 50%
SUMO1-SIM PPI – modulators of SUMO1 protein-protein interactions, primary screen, biochemical, uHTS; Small ubiquitin-related modifier 1 (Homo sapiens), P63165; SUMO1 binding to a labelled peptide, TR-FRET, 1 h; inhibition, % at 20 µM; hit rate 0.33% among 360,000; in the data active = inhibition above about 37%
Target sequence (P63165 whole entry, looked up): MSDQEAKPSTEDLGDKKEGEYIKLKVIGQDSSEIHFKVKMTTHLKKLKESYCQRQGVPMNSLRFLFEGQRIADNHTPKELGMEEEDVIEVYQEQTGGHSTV
Scp1 inh – Scp-1 phosphatase inhibitors, primary screen, biochemical, colorimetric, uHTS; hit rate 0.88% among 340,000; inhibition, % at 20 µM; Recombinant Scp1, phosphopeptide, malachite green phosphate absorbance; Carboxy-terminal domain RNA polymerase II polypeptide A small phosphatase 1 (Homo …;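 active = inhibition above about 50% at 20 µM, limit read from the data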;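 also: plate controls were DMSO wells with enzyme for no effect and wells lacking enzyme for full effect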
Target sequence (Q9GZU7 76-261 limits assumed): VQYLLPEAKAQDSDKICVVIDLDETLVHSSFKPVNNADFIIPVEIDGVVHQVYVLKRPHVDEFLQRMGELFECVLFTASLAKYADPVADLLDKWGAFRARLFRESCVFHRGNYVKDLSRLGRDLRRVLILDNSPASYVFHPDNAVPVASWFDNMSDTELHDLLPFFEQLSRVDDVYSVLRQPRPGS
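System: SCP-1 catalytic domain; Reagent: Phospho 17-mer peptide substrate; Doses: one concentration, 20 µM, with 1.0% DMSO; Incubation: 45 min room-temperature reaction, 5 min colour, 30 min stabiliser; Signal: Phosphate-binding colour reagent, absorbance read at 630 nm.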
The depositor's hits bear a star; nt = no result shown; ! = repeats disagree. Only some compounds are listed: those with a hit (about 1.7% of all), similar ones and a draw of the others.

SMILES	STEP block	LMPTP block	DNMT1 block	SUMO1-SIM PPI	Scp1 inh
CCOc1ccc(C(=O)NCC(=O)NC(C)c2ccc(-n3ccnc3)cc2)cc1OCC (centres undefined)	-2	-1	1	45*	-2
Cc1ccccc1OCc1nc2ccccc2c(=O)n1/N=C/c1c[nH]c2ccccc12	1	1	8	1	-4
c1ccc(Nc2ccnc(Nc3ccccc3)n2)cc1	1	2	3	6	-6
Cn1cc(S(=O)(=O)N2CCNCC2)cc1C(N)=O	-2	0	1	-1	-4
O=C(Nc1ccc([N+](=O)[O-])cc1Cl)c1cc(Cl)ccc1O	4	72*	-5	14	35
O=C(Nc1ccccc1)c1cc(C2COCCN2C(=O)C2CC2)on1 (centres undefined)	1	-1	2	-1	nt
CCOC(=O)N1CCC(NC(=O)CS(=O)Cc2nc(-c3ccc(C)cc3)oc2C)CC1 (centres undefined)	-1	0	1	4	-3
O=C(NNC(=O)C1C2C=CC(C2)C1C(=O)O)c1ccccc1O (centres undefined)	1	-2	1	1	-10
CCOc1cc(/C=C2\C(=N)N3N=CSC3=NC2=O)ccc1OS(=O)(=O)c1ccccc1	0	1	4	9	-2
Cc1occc1-c1nnc(SCC(=O)N2CCCC(C)C2)o1 (centres undefined)	-1	-1	-2	4	2
Cc1ccccc1NC(=O)Cn1nnc(C(=O)NCc2ccco2)c1N	4	-2	-1	-1	-3
CN(Cc1c(C(=O)N/N=C/c2ccccc2O)nnn1-c1nonc1N)C1CCCCC1	0	1	59*	3	nt
Nc1ccc2nc3c(=O)n(CCc4ccccc4)c(=O)[nH]c3nc2c1	-75	3	51*	-36	-2
Cc1ccc(NC(=S)NN(C)c2nc(C)cnc2C)cc1	-2	-1	5	40*	-8
COc1cc(/C=C(\C#N)C(=O)Nc2cccc(C(=O)O)c2)ccc1OCc1ccc(Cl)cc1	86*	49	7	59*	36
CN1CCN(C2CCN(c3ccc(Nc4nnc(Cl)c(Nc5ccccc5S(C)(=O)=O)n4)c(OC(CF)CF)c3)CC2)CC1	2	-4	-1	-12	1
O=C(O)c1c2c(nc3ccc(S(=O)(=O)N4CCC(C(=O)NC5CCCCCC5)CC4)cc13)CCCC2	1	1	3	42*	32
O=C(CSc1nnc2ccccn12)Nc1ccc2c(c1)OCO2	2	0	-1	0	1
c1ccc(CN2CCC(N3CCC(N4CCCCCC4)CC3)CC2)cc1	0	-6	-5	-33	-12
COc1ccc(Nc2cc(C)c3c(O)cccc3n2)cc1	-3	79*	-14	-1	-4
CCOc1cc(/C=C(/C#N)C(=O)Nc2ccc(OC)cc2)ccc1OCc1ccc(C(=O)O)cc1	23	80*	4	9	14
O=C(COc1ccc(S(=O)(=O)N2CCCC2)cc1)NCc1ccco1	3	0	18	2	26
CCOC(=O)C1=C(C)N=c2s/c(=C/c3ccc(OCC(=O)O)cc3)c(=O)n2C1c1ccc(SC)cc1 (centres undefined)	85*	48	39	27	nt
O=C(CCC(=O)N/N=C/c1ccco1)N/N=C/c1ccco1	8	1	21	-6	-13
COCCN(CC(=O)Nc1cccc(C)c1C)C(=O)c1cc2c(s1)CCC2	9	5	39	9	61*
SMILES	STEP block	LMPTP block	DNMT1 block	SUMO1-SIM PPI	Scp1 inh
CC(C)C[C@H]1CN(CCCC[C@@H]2CNC(=O)C(=O)N2Cc2ccccc2)C(=O)C(=O)N1CCc1ccc(O)cc1	nt	-1	nt	3	nt
O=C1C(=Cc2cn(-c3ccccc3)nc2-c2ccc(OCc3ccccc3F)cc2)SC(=S)N1CCS(=O)(=O)O	7	89*	37	88*	nt
N#Cc1cccc(-c2csc(C(O)(c3ccccc3)C(F)(F)F)n2)c1 (centres undefined)	-2	1	1	3	nt
Cc1cc2cc(CNS(=O)(=O)c3ccccc3)ccc2n1C	1	32	26	-26	-6
O=C(Nc1ccc2oc(=O)ccc2c1)c1ccccc1[N+](=O)[O-]	-1	0	0	-17	-3
CSCCC(NC(=O)COc1ccccc1)C(=O)N1CC(C)CC(C)C1 (centres undefined)	-2	-1	1	-2	-4
C=CCn1c(SCC(=O)NC2CC2)nc2ccccc2c1=O	-1	-1	1	1	-6
COc1ccc(Nc2ccnc3ccccc23)cc1	1	56*	0	-14	-1
Cc1ccc(C)c(CN2CCC(n3nccc3NC(=O)CCCc3ccccc3)CC2)c1	-2	0	0	1	4
O=c1oc2cc(O)ccc2c2oc3cc(O)ccc3c12	0	21	-1	48*	21
C#CCOc1ccc(/C=C2/C(=O)N(c3cccc(C(=O)O)c3)N=C2C)cc1OC	7	2	43	35	58*
COc1ccc(/C=C2\SC(=S)N(CCC(=O)Nc3ccc(C(=O)O)cc3)C2=O)cc1OC	85*	44	31	14	95*
Fc1cc(Br)ccc1COc1ccc(-c2nnco2)cc1	0	1	1	-1	-10
CC1=C(C#N)c2nc(N)c(C#N)c(C)c2/C1=C\c1ccc(-c2ccccc2C(=O)O)o1	19	24	62*	30	63*
O=C(Cc1cccs1)Nc1nncs1	-2	-1	9	10	-2
COC(=O)c1ccc2c(c1)C(C)(C)C(/C=C/c1ccccc1O)=[N+]2C	-6	6	-17	-11	99*
Cc1cc(C)cc(NC(=O)c2ccc(CNc3c(N4CCOCC4)c(=O)c3=O)cc2)c1	2	1	-4	42*	-3
O=C1CNC(=O)/C1=C\N1CCCCC1	0	0	-2	-4	-6
Nc1nc2c(ncn2[C@@H]2O[C@H](CNCc3cnc(N4CCOCC4)nc3)[C@@H](O)[C@H]2O)c(=O)[nH]1	2	0	2	-2	nt
O=C(Cc1cccs1)OCC(=O)c1ccco1	11	3	65*	5	70*
COc1cccc(/C=N/NC(=O)c2cc3cc([N+](=O)[O-])ccc3s2)c1O	97*	88*	99*	0	45

Screens from PubChem.
